Values belong to the compound of their own block, whether it stands above or below them.
Legend:
Rattus norvegicus = species on record: Rattus norvegicus; experiment: Hydrolytic activity against esterase with hepatic microsomes relative to E16-1,2; details: Liver
[1] = target: T1, Estrogen receptor (Rattus norvegicus) (UniProt P06211+Q62986); experiment: In vivo uterotropic activity at 100 ug subcutaneous dose in immature rats as ng estradiol dose for equivalent effect; format: functional, organism-based
Outline: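 Immature (22-day) female Sprague–Dawley rats given daily subcutaneous injections in 0.1 mL sesame oil for 3 days, 100 μg total dose; controls received oil. Uteri removed, blotted and weighed on day 4. Compared with 5 ng E2 run concurrently; n = 5, usually 2 separate experiments.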

[2] = target: T2, Estrogen receptor (Mus musculus) (UniProt O08537+P19785); experiment: Vaginal activity relative to estradiol (E2); format: functional
T2 sequence (O08537 whole entry, looked up): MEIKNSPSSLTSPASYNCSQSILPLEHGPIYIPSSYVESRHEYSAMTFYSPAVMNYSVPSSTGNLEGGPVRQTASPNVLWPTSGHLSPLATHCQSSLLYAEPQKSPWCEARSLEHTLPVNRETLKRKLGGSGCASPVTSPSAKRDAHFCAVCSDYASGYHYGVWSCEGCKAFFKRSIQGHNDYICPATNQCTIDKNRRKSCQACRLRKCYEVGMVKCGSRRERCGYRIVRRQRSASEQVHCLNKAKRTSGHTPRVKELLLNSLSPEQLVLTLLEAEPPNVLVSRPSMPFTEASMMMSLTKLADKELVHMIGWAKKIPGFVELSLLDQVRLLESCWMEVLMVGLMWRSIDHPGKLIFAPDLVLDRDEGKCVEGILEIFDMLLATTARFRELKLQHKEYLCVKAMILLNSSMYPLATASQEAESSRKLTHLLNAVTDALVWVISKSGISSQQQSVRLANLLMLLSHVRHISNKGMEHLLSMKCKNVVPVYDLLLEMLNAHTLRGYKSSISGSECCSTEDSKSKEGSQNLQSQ
T2 sequence (P19785 whole entry, looked up): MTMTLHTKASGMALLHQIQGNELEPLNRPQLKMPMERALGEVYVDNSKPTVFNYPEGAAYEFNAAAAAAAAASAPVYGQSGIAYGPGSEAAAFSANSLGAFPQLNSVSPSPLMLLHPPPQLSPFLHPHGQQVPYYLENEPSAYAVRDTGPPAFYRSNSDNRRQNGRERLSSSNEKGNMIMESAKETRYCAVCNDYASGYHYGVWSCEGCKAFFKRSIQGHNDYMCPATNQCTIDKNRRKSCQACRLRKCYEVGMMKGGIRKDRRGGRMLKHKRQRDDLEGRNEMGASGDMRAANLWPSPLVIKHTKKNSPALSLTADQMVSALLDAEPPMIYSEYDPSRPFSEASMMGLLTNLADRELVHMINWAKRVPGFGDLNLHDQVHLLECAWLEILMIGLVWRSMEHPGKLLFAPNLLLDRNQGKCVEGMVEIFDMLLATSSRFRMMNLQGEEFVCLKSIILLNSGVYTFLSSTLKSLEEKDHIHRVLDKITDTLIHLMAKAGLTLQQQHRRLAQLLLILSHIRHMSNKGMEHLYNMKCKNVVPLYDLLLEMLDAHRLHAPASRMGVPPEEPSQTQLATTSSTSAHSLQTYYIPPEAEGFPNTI
Outline: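 Female CD-1 mice ovariectomized; 1 week later, compound instilled intravaginally in 10 μL sesame oil. Vaginal reductase induction measured and compared with 50 pg E2. n = 5–6 per group, at least two separate occasions.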

[3] = target: T1, Estrogen receptor (Rattus norvegicus); experiment: Uterotropic activity relative to estradiol (E2); format: functional, tissue-based; details: Uterus
Outline: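 Immature female Sprague–Dawley rats, 22 days old, injected subcutaneously once a day for 3 days with test steroid in 0.1 mL sesame oil, 100 µg total dose; sesame oil controls; 5 ng E2 total run concurrently as reference. Uteri removed on day 4, blotted and weighed. n = 5, usually 2 separate experiments; activity expressed relative to E2.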

[4] = target: Estrogen receptor beta (Homo sapiens) (UniProt Q92731); experiment: Binding of […] to human estrogen receptor beta ligand binding domain expressed in Escherichia coli
Chain of Estrogen receptor beta (Homo sapiens) (Q92731 whole entry, the tested form may be a part): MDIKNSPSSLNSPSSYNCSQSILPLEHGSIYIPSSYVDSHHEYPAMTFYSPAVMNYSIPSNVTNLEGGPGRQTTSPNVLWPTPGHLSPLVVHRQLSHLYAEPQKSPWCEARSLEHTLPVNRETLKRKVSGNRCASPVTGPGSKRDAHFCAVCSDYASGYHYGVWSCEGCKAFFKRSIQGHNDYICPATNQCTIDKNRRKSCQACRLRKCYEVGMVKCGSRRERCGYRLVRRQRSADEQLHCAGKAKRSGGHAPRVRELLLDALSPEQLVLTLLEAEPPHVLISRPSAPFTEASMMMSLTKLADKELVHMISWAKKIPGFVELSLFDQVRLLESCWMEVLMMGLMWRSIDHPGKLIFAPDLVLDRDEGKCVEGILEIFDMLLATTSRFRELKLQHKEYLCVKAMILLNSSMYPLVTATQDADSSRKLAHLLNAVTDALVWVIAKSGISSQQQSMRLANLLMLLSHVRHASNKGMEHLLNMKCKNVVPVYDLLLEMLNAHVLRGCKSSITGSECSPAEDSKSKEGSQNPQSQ
Outline: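 Competitive binding against [3H]E2 using lysates of E. coli expressing human ERβ LBD (M214–Q530); incubated overnight at 0–2 °C. Result given as RBA versus E2 (E2 = 100); mean of 3 experiments, each in duplicate.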

[5] = target: T2, Estrogen receptor (Mus musculus); experiment: In vivo vaginal activity in ovariectomised mice at 50 ng vaginal dose as pg estradiol dose for equivalent effect

RHA (Rattus norvegicus): 2.3%
Uterotropic activity [1]: 0
Vaginal activity [2]: 0.42
Activity [4]: 7
Vaginal activity [5]: 21
SMILES: CCOC(=O)[C@H]1C[C@H](O)[C@@]2(C)CC[C@@H]3c4ccc(O)cc4CC[C@H]3[C@H]12

RHA (Rattus norvegicus): 7%
SMILES: CCCCOC(=O)[C@H]1C[C@H](O)[C@@]2(C)CC[C@@H]3c4ccc(O)cc4CC[C@H]3[C@H]12

RHA (Rattus norvegicus): 0.4%
SMILES: CC(C)OC(=O)[C@H]1C[C@H](O)[C@@]2(C)CC[C@@H]3c4ccc(O)cc4CC[C@H]3[C@H]12

RHA (Rattus norvegicus): 71%
SMILES: CCOC(=O)C[C@H]1C[C@H](O)[C@@]2(C)CC[C@@H]3c4ccc(O)cc4CC[C@H]3[C@H]12

RHA (Rattus norvegicus): 1.7%
Uterotropic activity [1]: 0
Vaginal activity [2]: 0.38
Vaginal activity [5]: 19
SMILES: COC(=O)[C@H]1CC(O)[C@@]2(C)CC[C@@H]3c4ccc(O)cc4CC[C@H]3[C@H]12 (stereo partly specified)

RHA (Rattus norvegicus): 31%
SMILES: COC(=O)C[C@H]1C[C@H](O)[C@@]2(C)CC[C@@H]3c4ccc(O)cc4CC[C@H]3[C@H]12

RHA (Rattus norvegicus): 106%
Uterotropic activity [1]: 6.5
Vaginal activity [2]: 0.42
Uterotropic activity [3]: 0.07
Vaginal activity [5]: 21
SMILES: COC(=O)C[C@H]1C[C@]2(C)[C@@H](O)CC[C@H]2[C@@H]2CCc3cc(O)ccc3[C@@H]12

RHA (Rattus norvegicus): 70%
SMILES: CCOC(=O)C[C@@H]1Cc2cc(O)ccc2[C@H]2CC[C@]3(C)[C@@H](O)CC[C@H]3[C@H]12

RHA (Rattus norvegicus): 152%
Activity [4]: 70
SMILES: CCOC(=O)C[C@H]1C[C@]2(C)[C@@H](O)CC[C@H]2[C@@H]2CCc3cc(O)ccc3[C@@H]12

RHA (Rattus norvegicus): 248%
SMILES: COC(=O)CC[C@H]1C[C@H](O)[C@@]2(C)CC[C@@H]3c4ccc(O)cc4CC[C@H]3[C@H]12

Activity [4]: 100
SMILES: C[C@]12CC[C@@H]3c4ccc(O)cc4CC[C@H]3[C@@H]1CC[C@@H]2O

More lines, now with the values behind:

SMILES: CCOC(=O)[C@@H]1Cc2cc(O)ccc2[C@H]2CC[C@]3(C)[C@@H](O)CC[C@H]3[C@@H]21
RHA (Rattus norvegicus): 0%
Uterotropic activity [1]: 4
Vaginal activity [2]: 0.44
Uterotropic activity [3]: 0.04
Activity [4]: 9
Vaginal activity [5]: 22

SMILES: COC(=O)C[C@@H]1Cc2cc(O)ccc2[C@H]2CC[C@]3(C)[C@@H](O)CC[C@H]3[C@H]12
RHA (Rattus norvegicus): 30%

SMILES: CCOC(=O)CC[C@H]1C[C@H](O)[C@@]2(C)CC[C@@H]3c4ccc(O)cc4CC[C@H]3[C@H]12
RHA (Rattus norvegicus): 674%

SMILES: CCOC(=O)[C@@H]1C[C@H]2[C@@H]3CCc4cc(O)ccc4[C@H]3CC[C@]2(C)[C@H]1O
RHA (Rattus norvegicus): 100%
Activity [4]: 0.3

SMILES: CCCCOC(=O)[C@@H]1Cc2cc(O)ccc2[C@H]2CC[C@]3(C)[C@@H](O)CC[C@H]3[C@@H]21
RHA (Rattus norvegicus): 0%

SMILES: C[C@]12CC[C@@H]3c4ccc(O)cc4C[C@@H](C(=O)OCCF)[C@H]3[C@@H]1CC[C@@H]2O
RHA (Rattus norvegicus): 0%

SMILES: C[C@]12CC[C@@H]3c4ccc(O)cc4CC[C@H]3[C@@H]1C[C@@H](C(=O)OCCF)[C@@H]2O
Uterotropic activity [1]: 2
Vaginal activity [2]: 0.42
Uterotropic activity [3]: 0.02
Vaginal activity [5]: 21

SMILES: C[C@]12CC[C@@H]3c4ccc(O)cc4CC[C@H]3[C@@H]1[C@@H](C(=O)OCCF)C[C@@H]2O
RHA (Rattus norvegicus): 4.5%

SMILES: COC(=O)CC[C@H]1C[C@]2(C)[C@@H](O)CC[C@H]2[C@@H]2CCc3cc(O)ccc3[C@@H]12
RHA (Rattus norvegicus): 64%

SMILES: CCOC(=O)CC[C@H]1C[C@]2(C)[C@@H](O)CC[C@H]2[C@@H]2CCc3cc(O)ccc3[C@@H]12
RHA (Rattus norvegicus): 542%
Activity [4]: 64

SMILES: COC(=O)[C@@H]1Cc2cc(O)ccc2[C@H]2CC[C@]3(C)[C@@H](O)CC[C@H]3[C@@H]21
RHA (Rattus norvegicus): 0%
Uterotropic activity [1]: 10.5
Vaginal activity [2]: 1
Uterotropic activity [3]: 0.11
Vaginal activity [5]: 50

SMILES: CCOC(=O)C[C@H]1Cc2cc(O)ccc2[C@H]2CC[C@]3(C)[C@@H](O)CC[C@H]3[C@H]12
RHA (Rattus norvegicus): 0%

SMILES: CCCOC(=O)[C@@H]1Cc2cc(O)ccc2[C@H]2CC[C@]3(C)[C@@H](O)CC[C@H]3[C@@H]21
RHA (Rattus norvegicus): 0%

SMILES: CCCOC(=O)[C@H]1C[C@H](O)[C@@]2(C)CC[C@@H]3c4ccc(O)cc4CC[C@H]3[C@H]12
RHA (Rattus norvegicus): 7.8%
